{"source": "ChEMBL document CHEMBL5236607", "about": "“Membrane-Active Cyclic Amphiphilic Peptides: Broad-Spectrum Antibacterial Activity Alone and in Combination with Antibiotics” (J Med Chem, 2022)", "key": {"Klebsiella pneumoniae": {"test_system": "Klebsiella pneumoniae", "test": "Antibacterial activity against Klebsiella pneumoniae ATCC BAA-1705 incubated for 24 hrs by checkerboard assay", "assay_type": "functional"}, "Staphylococcus aureus [1]": {"test_system": "Staphylococcus aureus", "test": "Antibacterial activity against methicillin resistant Staphylococcus aureus ATCC BAA-1556 incubated for 24 hrs by checkerboard assay", "assay_type": "functional"}, "Pseudomonas aeruginosa": {"test_system": "Pseudomonas aeruginosa", "test": "Antibacterial activity against Pseudomonas aeruginosa ATCC […] incubated for 24 hrs by checkerboard assay", "assay_type": "functional"}, "Staphylococcus aureus [2]": {"test_system": "Staphylococcus aureus", "test": "Induction of resistance development in Staphylococcus aureus ATCC 29213 assessed as increase in MIC by microtiter plate reader assay", "assay_type": "functional, organism-based", "in_short": "(§1)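 Serial passage resistance assay with 2-fold microdilution MICs in 96-well plates. Each passage takes the well with the highest concentration still permitting growth, adjusts it to 0.5 McFarland, and dilutes it to a final 5 × 10^5 CFU/mL for the next passage. Eighteen passages; MIC recorded at each. Triplicate.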"}, "Staphylococcus aureus [3]": {"test_system": "Staphylococcus aureus", "test": "Induction of resistance development in methicillin resistant Staphylococcus aureus ATCC BAA-1556 assessed as increase in MIC by microtiter plate reader assay", "assay_type": "functional, organism-based", "in_short": "as §1"}, "Escherichia coli [4]": {"test_system": "Escherichia coli", "test": "Induction of resistance development in Escherichia coli ATCC 25922 assessed as increase in MIC by microtiter plate reader assay", "assay_type": "functional, organism-based"}, "Escherichia coli [5]": {"test_system": "Escherichia coli", "test": "Induction of resistance development in Escherichia coli ATCC BAA-2452 assessed as increase in MIC by microtiter plate reader assay", "assay_type": "functional, organism-based", "in_short": "as §1"}, "[6]": {"test": "Membrano-lytic effect in mammalian membrane mimic DOPC/cholesterol (10:1) large unilamellar vesicles assessed as calcein leakage measured at 50 microg/ml measured after 100 mins by multimode microplate reader assay", "assay_type": "cell membranes", "details": "dose 50.0 µg/ml", "in_short": "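Calcein (70 mM) loaded into extruded 100 nm LUVs: DOPC:DOPG 7:3 (w/w) as the bacterial mimic, DOPC/cholesterol 10:1 (w/w) as the mammalian mimic. Free dye removed by gel filtration. Liposomes at 40 μM final lipid in PBS mixed 1:1 with peptide (5–50 μg/mL). Fluorescence (ex 490/em 520 nm) read every 10 min for 100 min; Triton X-100 defines 100% release. Triplicate.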"}, "[7]": {"test": "Hemolytic activity in human RBC incubated for 2 hrs by spectrophotometric assay", "assay_type": "toxicity, cell-based, Erythrocyte", "details": "human red blood cells (RBC)", "in_short": "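Human RBCs with buffy coat removed, washed in PBS pH 7.4. Two-fold peptide dilutions in PBS mixed 1:1 with 4% (v/v) RBC suspension. Incubation 2 h at 37 °C without agitation, then centrifugation. Supernatant hemoglobin read at 567 nm. PBS set 0% and 1% Triton X-100 set 100% lysis. Triplicate.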"}, "[8]": {"test": "Therapeutic index, ratio of HC50 for human RBC to MIC for methicillin resistant Staphylococcus aureus ATCC BAA-1556", "in_short": "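Human RBCs washed in PBS pH 7.4 and mixed 1:1 with two-fold peptide dilutions (4% v/v suspension), 2 h at 37 °C. Hemoglobin in supernatant read at 567 nm against PBS (0%) and 1% Triton X-100 (100%). HC50 is the concentration giving 50% hemolysis. Index is HC50 divided by MIC against MRSA.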"}}, "note": "Activity calls are given as the source filed them. No cut-off for these calls is given here.", "data": [{"smiles": "C[C@@H](O)[C@H]1C(=O)N2C(C(=O)O)=C(S[C@@H]3CN[C@H](C(=O)N(C)C)C3)[C@H](C)[C@H]12", "note": "[MEROPENEM]", "values": [{"measurement": "MIC", "setting": "Klebsiella pneumoniae", "result": 256, "unit": "µg/mL"}, {"measurement": "MIC", "setting": "Staphylococcus aureus [1]", "result": 32, "unit": "µg/mL"}, {"measurement": "MIC", "setting": "Pseudomonas aeruginosa", "result": 32, "unit": "µg/mL"}]}, {"smiles": "CCCCCCCCCC(=O)N[C@@H](Cc1c[nH]c2ccccc12)C(=O)N[C@H](CC(N)=O)C(=O)N[C@@H](CC(=O)O)C(=O)N[C@@H]1C(=O)NCC(=O)N[C@@H](CCCN)C(=O)N[C@@H](CC(=O)O)C(=O)N[C@H](C)C(=O)N[C@@H](CC(=O)O)C(=O)NCC(=O)N[C@H](CO)C(=O)N[C@@H]([C@H](C)CC(=O)O)C(=O)N[C@@H](CC(=O)c2ccccc2N)C(=O)O[C@@H]1C", "values": [{"measurement": "Activity", "setting": "Staphylococcus aureus [2]", "result": "Active"}, {"measurement": "Activity", "setting": "Staphylococcus aureus [3]", "result": "Active"}, {"measurement": "Activity", "setting": "Escherichia coli [4]", "result": "Active"}, {"measurement": "Activity", "setting": "Escherichia coli [5]", "result": "Active"}, {"measurement": "Activity", "setting": "[6]", "result": 7, "unit": "%"}]}, {"smiles": "N=C(N)NCCC[C@@H]1NC(=O)[C@H](CCCNC(=N)N)NC(=O)[C@H](CCCNC(=N)N)NC(=O)[C@H](Cc2c[nH]c3ccccc23)NC(=O)[C@H](Cc2c[nH]c3ccccc23)NC(=O)[C@H](Cc2c[nH]c3ccccc23)NC(=O)[C@H](Cc2c[nH]c3ccccc23)NC(=O)[C@H](Cc2c[nH]c3ccccc23)NC(=O)[C@H](CCCNC(=N)N)NC1=O", "values": [{"measurement": "HC50 at 2 h", "setting": "[7]", "result": 100, "unit": "µg/mL"}, {"measurement": "TI", "setting": "[8]", "result": 12.5}]}]}
